In ChEMBL document CHEMBL4138262, “Antineoplastic Agents. 606. The Betulastatins” (2018):
Values after ≈ are worked out from the molar mass of the structure shown.

Experiments:
Assay type in all cases: functional
KM-20L2 = assay: Growth inhibition of human KM20L2 cells after 48 hrs by SRB assay; details: KM-20L2, 48 h
How it was run: (§1)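 Cells in RPMI1640 with 5% fetal bovine serum were seeded in 96-well plates and incubated 24 h before serial dilutions of compound were added. After 48 h, plates were TCA-fixed, stained with sulforhodamine B and read on a microplate reader. Five serial dilutions were tested, with optical density in duplicate per end point. GI50 was calculated from optical density as the concentration halving net protein increase.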

BXPC-3 = assay: Growth inhibition of human BxPC3 cells after 48 hrs by SRB assay; details: BXPC-3, 48 h; how it was run: as §1
MCF7 = assay: Growth inhibition of human MCF7 cells after 48 hrs by SRB assay; details: MCF7, 48 h; how it was run: as §1
NCI-H460 = assay: Growth inhibition of human NCI-H460 cells after 48 hrs by SRB assay; details: NCI-H460, 48 h; how it was run: as §1
SF-268 = assay: Growth inhibition of human SF268 cells after 48 hrs by SRB assay; details: SF-268, 48 h; how it was run: as §1
DU-145 = assay: Growth inhibition of human DU145 cells after 48 hrs by SRB assay; details: DU-145, 48 h; how it was run: as §1

| GI50 (BXPC-3) | GI50 (MCF7) | GI50 (NCI-H460) | GI50 (DU-145) | SMILES | GI50 (KM-20L2) | GI50 (SF-268) |
| --- | --- | --- | --- | --- | --- | --- |
| 0.31 µg/mL (≈ 0.287 µM) | 0.21 µg/mL (≈ 0.195 µM) | 0.6 µg/mL (≈ 0.556 µM) | 0.06 µg/mL (≈ 0.0556 µM) | CC[C@H](C)[C@@H]([C@@H](CC(=O)N1CCC[C@H]1[C@H](OC)[C@@H](C)C(=O)NCCN1C(=O)[C@]23CCC(C)(C)C1[C@@H]2[C@H]1CC[C@@H]2[C@@]4(C)CC[C@H](O)C(C)(C)[C@@H]4CC[C@@]2(C)[C@]1(C)CC3)OC)N(C)C(=O)[C@@H](NC(=O)[C@H](C(C)C)N(C)C)C(C)C | 0.22 µg/mL (≈ 0.204 µM) | 0.09 µg/mL (≈ 0.0834 µM) |
| 2 µg/mL (≈ 1.96 µM) | 0.7 µg/mL (≈ 0.685 µM) | 2.1 µg/mL (≈ 2.05 µM) | 0.4 µg/mL (≈ 0.391 µM) | C=C(C)[C@@H]1CC[C@]2(CO)CC[C@]3(C)[C@H](CC[C@@H]4[C@@]5(C)CC[C@H](NC(=O)[C@H](C)[C@@H](OC)[C@@H]6CCCN6C(=O)C[C@@H](OC)[C@H]([C@@H](C)CC)N(C)C(=O)[C@@H](NC(=O)[C@H](C(C)C)N(C)C)C(C)C)C(C)(C)[C@@H]5CC[C@]43C)[C@@H]12 | 0.85 µg/mL (≈ 0.831 µM) | 0.4 µg/mL (≈ 0.391 µM) |
| 0.6 µg/mL (≈ 0.587 µM) | 0.4 µg/mL (≈ 0.391 µM) | > 1 µg/mL | 0.4 µg/mL (≈ 0.391 µM) | C=C(C)[C@@H]1CC[C@]2(CNC(=O)[C@H](C)[C@@H](OC)[C@@H]3CCCN3C(=O)C[C@@H](OC)[C@H]([C@@H](C)CC)N(C)C(=O)[C@@H](NC(=O)[C@H](C(C)C)N(C)C)C(C)C)CC[C@]3(C)[C@H](CC[C@@H]4[C@@]5(C)CC[C@H](O)C(C)(C)[C@@H]5CC[C@]43C)[C@@H]12 | 0.31 µg/mL (≈ 0.303 µM) | 0.3 µg/mL (≈ 0.293 µM) |
| 0.4 µg/mL (≈ 0.385 µM) | 0.08 µg/mL (≈ 0.077 µM) | 0.5 µg/mL (≈ 0.481 µM) | 0.04 µg/mL (≈ 0.0385 µM) | C=C(CNC(=O)[C@H](C)[C@@H](OC)[C@@H]1CCCN1C(=O)C[C@@H](OC)[C@H]([C@@H](C)CC)N(C)C(=O)[C@@H](NC(=O)[C@H](C(C)C)N(C)C)C(C)C)[C@@H]1CC[C@]2(CO)CC[C@]3(C)[C@H](CC[C@@H]4[C@@]5(C)CC[C@H](O)C(C)(C)[C@@H]5CC[C@]43C)[C@@H]12 | 0.09 µg/mL (≈ 0.0867 µM) | 0.04 µg/mL (≈ 0.0385 µM) |
| 10 µg/mL (≈ 9.39 µM) | 4.1 µg/mL (≈ 3.85 µM) | > 10 µg/mL | 2.5 µg/mL (≈ 2.35 µM) | C=C(C)[C@@H]1CC[C@]2(COC(C)=O)CC[C@]3(C)[C@H](CC[C@@H]4[C@@]5(C)CC[C@H](NC(=O)[C@H](C)[C@@H](OC)[C@@H]6CCCN6C(=O)C[C@@H](OC)[C@H]([C@@H](C)CC)N(C)C(=O)[C@@H](NC(=O)[C@H](C(C)C)N(C)C)C(C)C)C(C)(C)[C@@H]5CC[C@]43C)[C@@H]12 | 7 µg/mL (≈ 6.58 µM) | 3.8 µg/mL (≈ 3.57 µM) |
| 4.1 µg/mL (≈ 3.85 µM) | 3.6 µg/mL (≈ 3.38 µM) | 4.2 µg/mL (≈ 3.95 µM) | 3.7 µg/mL (≈ 3.48 µM) | C=C(C)[C@@H]1CC[C@]2(CNC(=O)[C@H](C)[C@@H](OC)[C@@H]3CCCN3C(=O)C[C@@H](OC)[C@H]([C@@H](C)CC)N(C)C(=O)[C@@H](NC(=O)[C@H](C(C)C)N(C)C)C(C)C)CC[C@]3(C)[C@H](CC[C@@H]4[C@@]5(C)CC[C@H](OC(C)=O)C(C)(C)[C@@H]5CC[C@]43C)[C@@H]12 | 2.4 µg/mL (≈ 2.25 µM) | 2.6 µg/mL (≈ 2.44 µM) |
| 8 µg/mL (≈ 7.13 µM) | 6.3 µg/mL (≈ 5.61 µM) | > 10 µg/mL | 3 µg/mL (≈ 2.67 µM) | C=C(CNC(=O)[C@H](C)[C@@H](OC)[C@@H]1CCCN1C(=O)C[C@@H](OC)[C@H]([C@@H](C)CC)N(C)C(=O)[C@@H](NC(=O)[C@H](C(C)C)N(C)C)C(C)C)[C@@H]1CC[C@]2(COC(C)=O)CC[C@]3(C)[C@H](CC[C@@H]4[C@@]5(C)CC[C@H](OC(C)=O)C(C)(C)[C@@H]5CC[C@]43C)[C@@H]12 | 4 µg/mL (≈ 3.56 µM) | 4 µg/mL (≈ 3.56 µM) |

Second part, the compound before the results:

| SMILES | GI50 (BXPC-3) | GI50 (MCF7) | GI50 (NCI-H460) | GI50 (DU-145) | GI50 (KM-20L2) | GI50 (SF-268) |
| --- | --- | --- | --- | --- | --- | --- |
| C=C(CBr)[C@@H]1CC[C@]2(COC(C)=O)CC[C@]3(C)[C@H](CC[C@@H]4[C@@]5(C)CC[C@H](OC(C)=O)C(C)(C)[C@@H]5CC[C@]43C)[C@@H]12 | > 10 µg/mL | > 10 µg/mL | > 10 µg/mL | > 10 µg/mL | > 10 µg/mL | > 10 µg/mL |
| C=C(C)[C@@H]1CC[C@]2(COC(C)=O)CC[C@]3(C)[C@H](CC[C@@H]4[C@@]5(C)CC[C@H](N)C(C)(C)[C@@H]5CC[C@]43C)[C@@H]12 | 1.1 µg/mL (≈ 2.27 µM) | 0.2 µg/mL (≈ 0.413 µM) | 0.21 µg/mL (≈ 0.434 µM) | 0.13 µg/mL (≈ 0.269 µM) | 0.35 µg/mL (≈ 0.723 µM) | 0.21 µg/mL (≈ 0.434 µM) |
| C=C(C)[C@@H]1CC[C@]2(C=O)CC[C@]3(C)[C@H](CC[C@@H]4[C@@]5(C)CC[C@H](OC(C)=O)C(C)(C)[C@@H]5CC[C@]43C)[C@@H]12 | > 10 µg/mL | > 10 µg/mL | > 10 µg/mL | > 10 µg/mL | > 10 µg/mL | > 10 µg/mL |
| C=C(CN)[C@@H]1CC[C@]2(CO)CC[C@]3(C)[C@H](CC[C@@H]4[C@@]5(C)CC[C@H](O)C(C)(C)[C@@H]5CC[C@]43C)[C@@H]12 | 3 µg/mL (≈ 6.55 µM) | 3.1 µg/mL (≈ 6.77 µM) | 4 µg/mL (≈ 8.74 µM) | 2.1 µg/mL (≈ 4.59 µM) | 2.9 µg/mL (≈ 6.34 µM) | 4.2 µg/mL (≈ 9.18 µM) |
| C=C(CN=[N+]=[N-])[C@@H]1CC[C@]2(COC(C)=O)CC[C@]3(C)[C@H](CC[C@@H]4[C@@]5(C)CC[C@H](OC(C)=O)C(C)(C)[C@@H]5CC[C@]43C)[C@@H]12 | > 10 µg/mL | > 10 µg/mL | > 10 µg/mL | > 10 µg/mL | > 10 µg/mL | > 10 µg/mL |
| C=C(C)[C@@H]1CC[C@]2(CN)CC[C@]3(C)[C@H](CC[C@@H]4[C@@]5(C)CC[C@H](OC(C)=O)C(C)(C)[C@@H]5CC[C@]43C)[C@@H]12 | 1.9 µg/mL (≈ 3.93 µM) | 1.8 µg/mL (≈ 3.72 µM) | 1.9 µg/mL (≈ 3.93 µM) | 1.8 µg/mL (≈ 3.72 µM) | 1.9 µg/mL (≈ 3.93 µM) | 1.8 µg/mL (≈ 3.72 µM) |
| C=C(CNC(=O)[C@H](C)[C@@H](OC)[C@@H]1CCCN1C(=O)OC(C)(C)C)[C@@H]1CC[C@]2(COC(C)=O)CC[C@]3(C)[C@H](CC[C@@H]4[C@@]5(C)CC[C@H](OC(C)=O)C(C)(C)[C@@H]5CC[C@]43C)[C@@H]12 | > 10 µg/mL | > 10 µg/mL | > 10 µg/mL | > 10 µg/mL | 7 µg/mL (≈ 8.63 µM) | 5.9 µg/mL (≈ 7.27 µM) |
| C=C(C)[C@@H]1CC[C@]2(COC(C)=O)CC[C@]3(C)[C@H](CC[C@@H]4[C@@]5(C)CC[C@@H](N)C(C)(C)[C@@H]5CC[C@]43C)[C@@H]12 | > 10 µg/mL | 2.1 µg/mL (≈ 4.34 µM) | 6 µg/mL (≈ 12.4 µM) | 1.3 µg/mL (≈ 2.69 µM) | 3 µg/mL (≈ 6.2 µM) | 1.2 µg/mL (≈ 2.48 µM) |
| C=C(C)[C@@H]1CC[C@]2(/C=N/O)CC[C@]3(C)[C@H](CC[C@@H]4[C@@]5(C)CC[C@H](OC(C)=O)C(C)(C)[C@@H]5CC[C@]43C)[C@@H]12 | 15.5 µg/mL (≈ 31.1 µM) | 4.5 µg/mL (≈ 9.04 µM) | 4.1 µg/mL (≈ 8.24 µM) | > 10 µg/mL | 5.1 µg/mL (≈ 10.2 µM) | 13.2 µg/mL (≈ 26.5 µM) |
| C=C(C)[C@@H]1CC[C@]2(COC(C)=O)CC[C@]3(C)[C@H](CC[C@@H]4[C@@]5(C)CC[C@H](NC(=O)[C@H](C)[C@@H](OC)[C@@H]6CCCN6C(=O)OC(C)(C)C)C(C)(C)[C@@H]5CC[C@]43C)[C@@H]12 | > 10 µg/mL | > 10 µg/mL | > 10 µg/mL | > 10 µg/mL | > 10 µg/mL | > 10 µg/mL |
| CC[C@H](C)[C@@H]([C@@H](CC(=O)N1CCC[C@H]1[C@H](OC)[C@@H](C)C(=O)NCCN1C(=O)[C@]23CCC(C)(C)C1[C@@H]2[C@H]1CC[C@@H]2[C@@]4(C)CC[C@H](OC(C)=O)C(C)(C)[C@@H]4CC[C@@]2(C)[C@]1(C)CC3)OC)N(C)C(=O)[C@@H](NC(=O)[C@H](C(C)C)N(C)C)C(C)C | 3.8 µg/mL (≈ 3.39 µM) | 3.6 µg/mL (≈ 3.21 µM) | 5.1 µg/mL (≈ 4.55 µM) | 0.39 µg/mL (≈ 0.348 µM) | 3.1 µg/mL (≈ 2.76 µM) | 1.3 µg/mL (≈ 1.16 µM) |
| C=C(CNC(=O)[C@H](C)[C@@H](OC)[C@@H]1CCCN1C(=O)OC(C)(C)C)[C@@H]1CC[C@]2(CO)CC[C@]3(C)[C@H](CC[C@@H]4[C@@]5(C)CC[C@H](O)C(C)(C)[C@@H]5CC[C@]43C)[C@@H]12 | > 10 µg/mL | 9 µg/mL (≈ 12.4 µM) | > 10 µg/mL | > 10 µg/mL | > 10 µg/mL | > 10 µg/mL |
| C=C(C)[C@@H]1CC[C@]2(CNC(=O)[C@H](C)[C@@H](OC)[C@@H]3CCCN3C(=O)OC(C)(C)C)CC[C@]3(C)[C@H](CC[C@@H]4[C@@]5(C)CC[C@H](OC(C)=O)C(C)(C)[C@@H]5CC[C@]43C)[C@@H]12 | > 10 µg/mL | > 10 µg/mL | > 10 µg/mL | > 10 µg/mL | > 10 µg/mL | > 10 µg/mL |
| C=C(C)[C@@H]1CC[C@]2(COC(C)=O)CC[C@]3(C)[C@H](CC[C@@H]4[C@@]5(C)CC/C(=N/O)C(C)(C)[C@@H]5CC[C@]43C)[C@@H]12 | 10.4 µg/mL (≈ 20.9 µM) | 5.9 µg/mL (≈ 11.9 µM) | > 10 µg/mL | > 10 µg/mL | 14.1 µg/mL (≈ 28.3 µM) | > 10 µg/mL |
| C=C(C)[C@@H]1CC[C@]2(CO)CC[C@]3(C)[C@H](CC[C@@H]4[C@@]5(C)CC[C@H](O)C(C)(C)[C@@H]5CC[C@]43C)[C@@H]12 [BETULIN] | 9.3 µg/mL (≈ 21 µM) | > 10 µg/mL | 7.4 µg/mL (≈ 16.7 µM) | > 10 µg/mL | > 10 µg/mL | > 10 µg/mL |
